Measurements: ChEMBL document CHEMBL2176974, “A bactericidal guanidinomethyl biaryl that alters the dynamics of bacterial FtsZ polymerization” (J Med Chem, 2012)
≈ marks a conversion by molar mass, not a printed value. Calls of active or inactive are those of the source. The rule behind the calls is not given here.

Experiments:
Escherichia coli [1] = experiment: Antimicrobial activity against Escherichia coli W4573 incubated for 24 hrs by broth microdilution method; format: functional; conditions: W4573, 24 h
In short: (§1)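 CLSI broth microdilution. Log-phase bacteria at 10⁵ CFU/mL were exposed to 2-fold serial dilutions (64 to 0.016 μg/mL) in cation-adjusted Mueller-Hinton broth, 5% defibrinated sheep blood added for Streptococcus. Incubated aerobically 24 h at 37 °C. Growth read as OD600; MIC taken as the lowest concentration giving 90% growth inhibition.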

Escherichia coli [2] = experiment: Antimicrobial activity against ESBL producing Escherichia coli ATCC BAA-201 expressing TEM3 lactamase incubated for 24 hrs by broth microdilution method; format: functional; conditions: ATCC BAA-201, 24 h; in short: as §1
[3] = molecular target: T1, Cell division protein FtsZ (Escherichia coli K-12) (UniProt P0A9A6); experiment: Stimulation of Escherichia coli FtsZ self-polymerization at 40 ug/mL by microtiter plate-based light scattering assay
T1 sequence (whole entry): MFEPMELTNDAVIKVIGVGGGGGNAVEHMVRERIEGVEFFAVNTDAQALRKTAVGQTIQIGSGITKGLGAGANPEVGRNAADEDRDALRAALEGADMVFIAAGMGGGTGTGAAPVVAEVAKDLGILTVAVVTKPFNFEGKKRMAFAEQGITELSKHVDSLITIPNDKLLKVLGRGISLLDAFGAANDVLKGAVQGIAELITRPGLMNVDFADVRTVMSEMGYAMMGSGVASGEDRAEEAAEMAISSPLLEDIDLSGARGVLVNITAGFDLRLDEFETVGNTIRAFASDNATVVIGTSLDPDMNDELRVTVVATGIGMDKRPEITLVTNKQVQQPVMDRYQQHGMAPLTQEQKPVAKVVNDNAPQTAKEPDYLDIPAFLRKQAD

Escherichia coli [4] = experiment: Antimicrobial activity against Escherichia coli N43 expressing AcrAB efflux pump mutant incubated for 24 hrs by broth microdilution method; format: functional; conditions: N43, 24 h
Enterococcus faecalis [5] = experiment: microbe, parasite or virus in culture; format: functional; conditions: ATCC 51575, 24 h
Enterococcus faecalis [6] = experiment: microbe, parasite or virus in culture; format: functional; conditions: ATCC 19433, 24 h
Staphylococcus aureus [7] = experiment: Antimicrobial activity against methicillin-resistant Staphylococcus aureus Mu3 incubated for 24 hrs by broth microdilution method; format: functional; conditions: Mu3, 24 h
Staphylococcus aureus [8] = experiment: microbe, parasite or virus in culture; format: functional; conditions: ATCC 33591, 24 h
Staphylococcus aureus [9] = experiment: microbe, parasite or virus in culture; format: functional; conditions: ATCC 49951, 24 h
Staphylococcus aureus [10] = experiment: microbe, parasite or virus in culture; format: functional; conditions: 8325-4, 24 h
Enterococcus faecalis [11] = experiment: Stimulation of Enterococcus faecalis FtsZ self-polymerization at 40 ug/mL by microtiter plate-based light scattering assay
In short: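 Purified E. faecalis FtsZ (10 μM) mixed with compound (0–40 μg/mL) and 1 mM GTP in 50 mM Tris-HCl pH 7.4, 50 mM KCl, 2 mM magnesium acetate, 10 mM CaCl2. Polymerization followed continuously as light scattering (A340) at 25 °C over 400 min.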

[12] = molecular target: T2, Cell division protein FtsZ (Staphylococcus aureus) (UniProt P0A031); experiment: Stimulation of Staphylococcus aureus FtsZ self-polymerization at 40 ug/mL by microtiter plate-based light scattering assay
T2 sequence (whole entry): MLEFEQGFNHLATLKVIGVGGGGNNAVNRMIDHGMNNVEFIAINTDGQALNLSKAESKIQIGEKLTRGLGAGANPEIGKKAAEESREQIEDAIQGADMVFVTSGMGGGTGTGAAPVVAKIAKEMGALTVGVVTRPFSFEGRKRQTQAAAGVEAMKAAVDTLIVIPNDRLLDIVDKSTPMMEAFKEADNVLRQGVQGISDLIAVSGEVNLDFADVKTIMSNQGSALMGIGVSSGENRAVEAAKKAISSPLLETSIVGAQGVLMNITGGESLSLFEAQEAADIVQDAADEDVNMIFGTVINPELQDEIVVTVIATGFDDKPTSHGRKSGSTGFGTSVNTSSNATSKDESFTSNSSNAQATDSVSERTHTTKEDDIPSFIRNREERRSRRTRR

[13] = molecular target: T3, Cell division protein FtsZ (Staphylococcus aureus, UniProt P0A031); experiment: Binding affinity to Staphylococcus aureus FtsZ expressed in Escherichia coli BL21 (DE3) at 25 degC by fluorescence anisotropy assay
T3 sequence (P0A031 whole entry): T2 sequence (whole entry)
In short: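 Intrinsic compound fluorescence anisotropy. Compound at 5 μM was titrated with 0–25 μM FtsZ in 50 mM Tris·HCl pH 7.4, 50 mM KCl, 2 mM magnesium acetate. Samples were incubated 5 min at 25 °C, excited at 245 nm with emission at 318 nm, and G-corrected. Runs were in triplicate and averaged. Kd was obtained by nonlinear least-squares fit. SaFtsZ was expressed in E. coli BL21(DE3) and purified by ammonium sulfate, MonoQ and Superdex-200.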

[14] = molecular target: T4, Cell division protein FtsZ (Escherichia coli K-12, UniProt P0A9A6); experiment: Binding affinity to Escherichia coli FtsZ at 25 degC by fluorescence anisotropy assay
T4 sequence (P0A9A6 whole entry): T1 sequence (whole entry)

[15] = Binding affinity to Enterococcus faecalis FtsZ at 25 degC by fluorescence anisotropy assay
Escherichia coli [16] = experiment: Potency index, ratio of MBC to MIC for Escherichia coli W4573; format: functional
In short: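 MBC/MIC ratio. MIC: CLSI broth microdilution, 10⁵ CFU/mL in CAMH broth, 24 h at 37 °C, OD600, 90% inhibition. MBC: well aliquots plated on tryptic soy agar, counted after 24 h, 3-log CFU reduction. Ratio 1–2 read as bactericidal, ≥8 as bacteriostatic.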

Escherichia coli [17] = experiment: Antimicrobial activity against Escherichia coli W4573 incubated for 24 hrs in broth followed by colony transfer to tryptic soy agar for further 24 hrs incubation; format: functional; conditions: W4573, 24 h
In short: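 MBC: broth microdilution as for MIC (10⁵ CFU/mL, CAMH broth, 24 h, 37 °C). Aliquots from wells were then plated on tryptic soy agar and colonies counted after 24 h. MBC taken as the lowest concentration giving a 3-log CFU reduction.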

Staphylococcus aureus [18] = experiment: Antimicrobial effect against 3x10^9 CFU/ml methicillin-sensitive Staphylococcus aureus 8325-4 at 4 to 32 times MIC assessed as incidence of colonies growth measured after 24 incubation by large inoculation approach based drug resistance detection method; format: functional, organism-based
In short: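 Inoculum count checked on nonselective plates. Incubated at 37 °C and examined after 24 h and daily thereafter. Mutation frequency = colonies on selective plates / total bacteria plated.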

[19] = molecular target: Tubulin beta chain (Sus scrofa) (UniProt P02554); conditions: 10 ug/mL
Chain of Tubulin beta chain (Sus scrofa) (P02554 whole entry): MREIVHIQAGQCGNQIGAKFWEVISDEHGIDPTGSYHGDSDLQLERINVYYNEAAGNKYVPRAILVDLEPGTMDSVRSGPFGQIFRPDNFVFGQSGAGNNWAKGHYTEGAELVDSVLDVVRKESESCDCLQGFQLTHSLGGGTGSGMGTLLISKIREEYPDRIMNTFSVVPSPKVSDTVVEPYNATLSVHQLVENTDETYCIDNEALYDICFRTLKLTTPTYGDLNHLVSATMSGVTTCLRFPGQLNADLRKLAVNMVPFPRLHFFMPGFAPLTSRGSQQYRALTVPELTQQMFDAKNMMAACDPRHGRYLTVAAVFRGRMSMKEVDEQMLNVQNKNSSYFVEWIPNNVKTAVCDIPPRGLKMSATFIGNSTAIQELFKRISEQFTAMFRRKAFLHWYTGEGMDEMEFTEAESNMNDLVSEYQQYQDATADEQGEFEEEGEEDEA

SMILES	MIC (Escherichia coli [1]) [µg/mL]	MIC (Escherichia coli [2]) [µg/mL]	Activity [3]	MIC (Enterococcus faecalis [5]) [µg/mL]	MIC (Enterococcus faecalis [6]) [µg/mL]	MIC (Staphylococcus aureus [7]) [µg/mL]	MIC (Staphylococcus aureus [8]) [µg/mL]	MIC (Staphylococcus aureus [9]) [µg/mL]	MIC (Staphylococcus aureus [10]) [µg/mL]	Activity [12]	other results
CC1(C)S[C@@H]2[C@H](NC(=O)[C@H](N)c3ccccc3)C(=O)N2[C@H]1C(=O)[O-].[Na+] [AMPICILLIN SODIUM]	4	> 64	inactive								
CC(C)(C)c1ccc(-c2ccnc(CNC(=N)N)c2)cc1	64 (≈ 227 µM)	64 (≈ 227 µM)	inactive	64 (≈ 227 µM)	32 (≈ 113 µM)	8 (≈ 28.3 µM)	16 (≈ 56.7 µM)	8 (≈ 28.3 µM)	8 (≈ 28.3 µM)	inactive	MIC (Escherichia coli [4]): 8 µg/mL (≈ 28.3 µM); Activity (Enterococcus faecalis [11]): inactive; Kd [13]: Not Active; Kd [14]: Not Active; Kd [15]: Not Active
NC[C@@H]1O[C@H](O[C@H]2[C@@H](O)[C@H](O[C@@H]3[C@@H](O)[C@H](N)C[C@H](N)[C@H]3O[C@H]3O[C@H](CN)[C@@H](O)[C@H](O)[C@H]3N)O[C@@H]2CO)[C@H](N)[C@@H](O)[C@@H]1O.O.O=S(=O)(O)O [NEOMYCIN TRISULFATE HYDRATE]	1										Ratio (Escherichia coli [16]): 2; MBC (Escherichia coli [17]): 2 µg/mL
CO[C@H]1/C=C/O[C@@]2(C)Oc3c(C)c(O)c4c(O)c(c(/C=N/N5CCN(C)CC5)c(O)c4c3C2=O)NC(=O)/C(C)=C\C=C\[C@H](C)[C@H](O)[C@@H](C)[C@@H](O)[C@@H](C)[C@H](OC(C)=O)[C@@H]1C											Activity (Staphylococcus aureus [18]): inactive
CCC[C@@H]1C[C@@H](C(=O)N[C@@H]([C@H]2O[C@H](SC)[C@H](O)[C@@H](O)[C@H]2O)[C@H](C)Cl)N(C)C1.Cl [CLINDAMYCIN HYDROCHLORIDE]				> 64	2	> 64	> 64	0.063	0.031	inactive	
COC(=O)Nc1nc2cc(C(=O)c3cccs3)ccc2[nH]1											inhibition [19]: Active
